Series [1] deals with T1, 5-hydroxytryptamine receptor 6 (Homo sapiens, UniProt P50406). Put plainly: Displacement of [3H]LSD from human 5-HT6 receptor expressed in HEK293 cell membranes at 100 nM incubated for 60 mins by radioligand binding assay. The method, boiled down: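 Competition binding on membranes of HEK-293 cells transiently expressing human 5-HT6; 4 of protein incubated 60 min at 37 °C in duplicate with 2.5 nM [3H]-LSD in 50 mM Tris-HCl pH 7.4, 10 mM MgCl₂, 0.5 mM EDTA. Compounds tested at 10^-7 M for % displacement (n = 3), then Ki calculated. GF/C filtration, five ice-cold buffer washes.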

A short description of series [2]: Cytotoxicity against human SH-SY5Y cells assessed as inhibition of cell growth at 100 uM after 72 hrs by MTT assay. The following applies: read-out: GI. It counts as cell-based. Put shortly: (§1)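 SH-SY5Y cells grown in DMEM with 2 mM L-glutamine, streptomycin, 100 IU/mL penicillin, 1 mM non-essential amino acids, 10% heat-inactivated FBS, 37 °C, 5% CO₂. Seeded at 2000 cells/well, serum-starved 24 h for synchrony, then exposed to test compounds (DMSO below 0.1%) at various concentrations up to 100. Growth read by MTT colorimetric assay after 72 h.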

The nature of series [3]: Cytotoxicity against human SH-SY5Y cells assessed as inhibition of cell growth after 72 hrs by MTT assay. It counts as cell-based. The method, boiled down: as §1
In series [4] the target is T1, 5-hydroxytryptamine receptor 6. As to the kind of experiment: Displacement of [3H]LSD from human 5-HT6 receptor expressed in HEK293 cell membranes incubated for 60 mins by radioligand binding assay.

T1 sequence (P50406 whole entry): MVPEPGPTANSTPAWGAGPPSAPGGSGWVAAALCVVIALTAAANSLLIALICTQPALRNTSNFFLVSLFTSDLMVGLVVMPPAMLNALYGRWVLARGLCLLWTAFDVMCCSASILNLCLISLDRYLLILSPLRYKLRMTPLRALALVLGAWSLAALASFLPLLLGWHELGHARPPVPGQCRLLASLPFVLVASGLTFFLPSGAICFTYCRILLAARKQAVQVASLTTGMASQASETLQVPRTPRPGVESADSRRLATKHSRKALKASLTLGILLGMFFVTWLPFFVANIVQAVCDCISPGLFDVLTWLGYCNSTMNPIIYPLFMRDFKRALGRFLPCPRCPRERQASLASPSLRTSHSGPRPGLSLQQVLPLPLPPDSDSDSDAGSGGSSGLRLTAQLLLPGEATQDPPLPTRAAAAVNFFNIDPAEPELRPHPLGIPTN

In series [1], `O=c1sc2cc(N(S(=O)(=O)c3ccccc3)S(=O)(=O)c3ccccc3)ccc2n1CCN1CCCC1` gave an inhibition of 20%. Also, the inhibition at 72 h, 100 µM in series [2] was determined as 19%.

With `CN(c1ccccc1)S(=O)(=O)c1ccc2c(c1)sc(=O)n2CCN1CCCCC1`, in series [1], the inhibition came out at 0%. Also, the IC50 in series [3] turned out to be 50 µM.

`O=c1sc2cc(NS(=O)(=O)c3ccc4ccccc4c3)ccc2n1CCN1CCCCC1` came in with an inhibition in series [1] of 4%. For the same compound, the inhibition at 72 h, 100 µM in series [2] turned out to be 5%.

`O=c1sc2cc(NS(=O)(=O)c3ccccc3)ccc2n1CCN1CCCC1` gave an inhibition in series [1] of 11%. Further, in series [2], the inhibition at 72 h, 100 µM was found to be 25%.

Consider `O=c1sc2cc(S(=O)(=O)c3ccccc3)ccc2n1CCN1CCCCC1`, for which, in series [1], the inhibition was found to be 11%. In addition, in series [3], the IC50 was 44.1 µM.

Turning to `O=c1sc2cc(S(=O)(=O)Nc3cccc4ccccc34)ccc2n1CCN1CCCC1`, the inhibition in series [1] came out at 0%. Further, in series [3], the IC50 was determined as 68.6 µM.

In series [1], `CN(C)CCn1c(=O)sc2cc(NS(=O)(=O)c3ccccc3)ccc21` yielded an inhibition of 5%. Also, the inhibition at 72 h, 100 µM in series [2] turned out to be 20%.

As for `CN(C)CCn1c(=O)sc2cc(S(=O)(=O)Nc3cccc4ccccc34)ccc21`, the IC50 in series [3] worked out at 45.7 µM. Further, the Ki in series [4] was 0.1 µM.

Turning to `CN(c1cccc2ccccc12)S(=O)(=O)c1ccc2c(c1)sc(=O)n2CCN1CCCC1`, the inhibition in series [1] turned out to be 40%. Also, the IC50 in series [3] came to 102 µM.

With `CN(C)CCn1c(=O)sc2cc(S(=O)(=O)N(C)c3ccccc3)ccc21`, the inhibition in series [1] came out at 5%. Besides, the IC50 in series [3] stood at 91 µM.

As to `CN(C)CCn1c(=O)sc2cc(S(=O)(=O)Nc3ccccc3)ccc21`, the inhibition in series [1] was 21%. Besides, the inhibition at 72 h, 100 µM in series [2] was determined as 0%.

With `CN(C)CCn1c(=O)sc2cc(S(=O)(=O)c3ccccc3)ccc21`, the inhibition in series [1] is 16%. For the same compound, in series [3], the IC50 is 86.9 µM.

As to `O=c1sc2cc(NS(=O)(=O)c3ccc4ccccc4c3)ccc2n1CCN1CCCC1`, in series [1], the inhibition amounted to 0%. The inhibition at 72 h, 100 µM in series [2] amounted to 28%.

For `O=c1sc2cc(S(=O)(=O)Nc3ccccc3)ccc2n1CCN1CCCC1`, the inhibition in series [1] was determined as 37%. For the same compound, the half-inhibitory concentration (IC50) in series [3] came to 10 µM.

As for `CN(c1cccc2ccccc12)S(=O)(=O)c1ccc2c(c1)sc(=O)n2CCN1CCCCC1`, the inhibition in series [1] was 14%. The IC50 in series [3] came to 91.9 µM.

In the case of `CN(C)CCn1c(=O)sc2cc(S(=O)(=O)N(C)c3cccc4ccccc34)ccc21`, in series [1], the inhibition worked out at 0%. Moreover, the IC50 in series [3] was found to be 29 µM.

On to `O=c1sc2cc(NS(=O)(=O)c3ccccc3)ccc2n1CCN1CCCCC1`, for which the inhibition in series [1] came to 6%. Besides, the inhibition at 72 h, 100 µM in series [2] came to 39%.

Compound `O=c1sc2cc(S(=O)(=O)Nc3cccc4ccccc34)ccc2n1CCN1CCCCC1` came in with an inhibition in series [1] of 3%. Moreover, the IC50 in series [3] amounted to 25.2 µM.

Compound `CN(C)CCn1c(=O)sc2cc(NS(=O)(=O)c3ccc4ccccc4c3)ccc21` displayed an inhibition in series [1] of 22%. The inhibition at 72 h, 100 µM in series [2] was found to be 17%.

Consider `O=c1sc2cc(S(=O)(=O)Nc3ccccc3)ccc2n1CCN1CCCCC1`, for which the inhibition in series [1] worked out at 7%. Also, the IC50 in series [3] amounted to 17.4 µM.

Compound `CN(c1ccccc1)S(=O)(=O)c1ccc2c(c1)sc(=O)n2CCN1CCCC1` came in with an inhibition in series [1] of 10%. For the same compound, in series [3], the IC50 worked out at 49.5 µM.
